Source: PMC4550695 (mBio, 2015)

What was measured:
P. aeruginosa AmiC [1] = molecular target: T1, P. aeruginosa AmiC (Pseudomonas aeruginosa, UniProt P27017); settings: ref [36]; cited from earlier work
NPR-C receptor = settings: mammalian cells; ref [25]; cited from earlier work
[2] = system: ami operon of P. aeruginosa; experiment: qRT-PCR of ami operon mRNA; assay type: cell-based, Pseudomonas aeruginosa; settings: BNP 10^−6 M; data not shown
Caenorhabditis elegans = settings: ref [16]; cited from earlier work
PA14 ΔamiC strain = experiment: Biofilm formation under dynamic conditions, PA14 ΔamiC strain; assay type: cell-based, Pseudomonas aeruginosa; settings: BNP 10^−7 M, 24 h, P < 0.05, eight samples from three experiments
NPR-A receptor = settings: mammalian cells; ref [25]; cited from earlier work
P. aeruginosa cAMP = settings: ref [17]; cited from earlier work
P. aeruginosa PA14 = experiment: Biofilm formation under dynamic conditions, P. aeruginosa PA14 wild type; assay type: cell-based, Pseudomonas aeruginosa; settings: 24 h
P. aeruginosa AmiC [3] = molecular target: T1, P. aeruginosa AmiC; experiment: Microscale thermophoresis binding to recombinant AmiC; settings: for affinity for / interaction with AmiC, in words: MST, pH 7.5, 25°C
Summary of the method: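 His-tagged codon-optimised AmiC expressed in E. coli Rosetta2(DE3), purified by IMAC and gel filtration, RED-NHS labelled or unlabelled depending on ligand. AmiC at 50 nM final, mixed with 1:1 serial ligand dilutions in 50 mM Tris-HCl pH 7.5, 150 mM NaCl, 10 mM MgCl2, 0.05% Tween 20. After 5 min incubation, read at 25°C (laser 5/30/5 s); three independent pipettings; KD fitted by mass-action equation.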

[4] = system: membrane of P. aeruginosa; settings: inducing increased virulence; ref [14]; cited from earlier work
P. aeruginosa MPAO1 = experiment: Biofilm formation under static conditions, P. aeruginosa MPAO1; assay type: cell-based, Pseudomonas aeruginosa; settings: isatin 10^−5 M alone, 24 h
Summary of the method: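 Uses a GFP-plasmid (pSMC2.1) strain; overnight preculture at 37°C diluted into LB with 400 µg/ml kanamycin. Test compound added at 2 h of subculture from DMSO/water (5/95) stock, final DMSO under 0.2%, DMSO-matched controls. After 3 h more, cells pelleted, resuspended in 0.9% NaCl at OD600 0.1, 2 h static attachment on glass slides, then LB 24 h static at 37°C. PBS-rinsed, heat fixed, CLSM/COMSTAT.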

[5] = endogenous, usual order; ref [52]; cited from earlier work

T1 sequence (P27017 whole entry): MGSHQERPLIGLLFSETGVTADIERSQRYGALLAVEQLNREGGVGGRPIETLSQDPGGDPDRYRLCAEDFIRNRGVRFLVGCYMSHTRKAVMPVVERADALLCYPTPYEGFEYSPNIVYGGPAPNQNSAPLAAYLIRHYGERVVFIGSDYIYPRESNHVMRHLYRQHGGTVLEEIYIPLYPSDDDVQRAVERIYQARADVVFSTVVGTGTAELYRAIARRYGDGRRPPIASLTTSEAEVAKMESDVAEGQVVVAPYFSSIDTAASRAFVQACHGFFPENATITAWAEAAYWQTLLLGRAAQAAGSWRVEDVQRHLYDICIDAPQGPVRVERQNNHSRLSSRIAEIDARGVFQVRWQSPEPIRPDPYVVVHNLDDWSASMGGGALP

CC(N)=O [acetamide]
effect of acetamide on ami operon transcription via AmiC (P. aeruginosa AmiC [1]): triggering the transcription of the whole ami operon

brain natriuretic peptide [BNP]
affinity for NPR-C (NPR-C receptor): weak affinity
whole ami operon transcriptional activity [2]: no significant effect
effect on P. aeruginosa virulence for Caenorhabditis elegans (Caenorhabditis elegans): without effect
change of biofilm formation in ΔamiC mutant (PA14 ΔamiC strain): −70.8% ± 12.1%
affinity for NPR-A (NPR-A receptor): strongly binds
intrabacterial cAMP (P. aeruginosa cAMP): did not modify intrabacterial cAMP levels
change of biofilm average thickness (P. aeruginosa PA14; 10^−6 M, PA14, dynamic (flow cell), LB, 37°C, vs control, P < 0.001): −76.0 ± 4.8%
change of biofilm volume (P. aeruginosa PA14; 10^−6 M, PA14, dynamic (flow cell), LB, 37°C, vs control, P < 0.001, CNP: ten samples from six experiments, BNP: six samples from two experiments): −80.3% ± 4.4%
number and mean size of mushroom-like structures in the biofilm (P. aeruginosa PA14; 10^−6 M, PA14, dynamic, confocal microscopy): reduction of the number and mean size of mushroom-like structures
change of biofilm formation (P. aeruginosa PA14; BNP 10^−7 M, PA14 wild type, dynamic, P < 0.001, nine samples from three experiments): −75.1% ± 9.9%
affinity for / interaction with AmiC, in words (P. aeruginosa AmiC [3]): no affinity for AmiC

dynorphin
crossing of the membrane of P. aeruginosa [4]: able to freely cross the membrane

O=C1Nc2ccccc2C1=O [isatin, indole-2,3-dione]
effect of isatin alone on organization of the biofilm (P. aeruginosa MPAO1): more irregular, with the presence of large water channels
effect of isatin alone on biomass and thickness of the biofilm (P. aeruginosa MPAO1; two independent experiments): limited and nonsignificant increase
normal blood isatin concentration [5]: 0.3 to 1.3 µM
Kd (P. aeruginosa AmiC [3]): 600 ± 200 µM

B1: osteocrin: specific NPR-C agonist, synthesized by J. Leprince (peptide, UniProt P61366 28-133, looked up)
Osteocrin: VDVTTTEAFDSGVIDVQSTPTVREEKSATDLTAKLLLLDELVSLENDVIETKKKRSFSGFGSPLDRLSAGSVDHKGKQRKVVDHPKRRFGIPMDRIGRNRLSNSRG
modifications: Osteocrin
affinity for / interaction with AmiC, in words (P. aeruginosa AmiC [3]): very strong interaction
